Activity calls are given as the source filed them. The rule behind the calls is not given here.
Tests used:
[1] = molecular target: T1, Myosin light chain kinase, smooth muscle (Homo sapiens, UniProt Q15746); assay: Inhibition of MLCK by HTRF assay
[2] = molecular target: T1, Myosin light chain kinase, smooth muscle; assay: Inhibition of MLCK up to 40 uM by HTRF assay
Summary of the method: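 HTRF activity assay with peptide substrate STK1 at 375 nM and ATP at its Km (18 µM), in the presence of Ca2+/calmodulin. Kinase and inhibitor preincubated 30 min, then ATP plus substrate added. Detection by Eu-cryptate anti-phospho-STK1 antibody and streptavidin-XL665, with the 665/620 nm FRET ratio read. Eight inhibitor concentrations, Hill 4-parameter fit. At least two independent runs, each in duplicate. NI means no inhibition up to 40 µM.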

[3] = molecular target: T2, Epidermal growth factor receptor (Homo sapiens, UniProt P00533); assay: Inhibition of EGFR by HTRF assay
[4] = molecular target: T2, Epidermal growth factor receptor; assay: Inhibition of EGFR up to 40 uM by HTRF assay

T2 sequence (P00533 whole entry): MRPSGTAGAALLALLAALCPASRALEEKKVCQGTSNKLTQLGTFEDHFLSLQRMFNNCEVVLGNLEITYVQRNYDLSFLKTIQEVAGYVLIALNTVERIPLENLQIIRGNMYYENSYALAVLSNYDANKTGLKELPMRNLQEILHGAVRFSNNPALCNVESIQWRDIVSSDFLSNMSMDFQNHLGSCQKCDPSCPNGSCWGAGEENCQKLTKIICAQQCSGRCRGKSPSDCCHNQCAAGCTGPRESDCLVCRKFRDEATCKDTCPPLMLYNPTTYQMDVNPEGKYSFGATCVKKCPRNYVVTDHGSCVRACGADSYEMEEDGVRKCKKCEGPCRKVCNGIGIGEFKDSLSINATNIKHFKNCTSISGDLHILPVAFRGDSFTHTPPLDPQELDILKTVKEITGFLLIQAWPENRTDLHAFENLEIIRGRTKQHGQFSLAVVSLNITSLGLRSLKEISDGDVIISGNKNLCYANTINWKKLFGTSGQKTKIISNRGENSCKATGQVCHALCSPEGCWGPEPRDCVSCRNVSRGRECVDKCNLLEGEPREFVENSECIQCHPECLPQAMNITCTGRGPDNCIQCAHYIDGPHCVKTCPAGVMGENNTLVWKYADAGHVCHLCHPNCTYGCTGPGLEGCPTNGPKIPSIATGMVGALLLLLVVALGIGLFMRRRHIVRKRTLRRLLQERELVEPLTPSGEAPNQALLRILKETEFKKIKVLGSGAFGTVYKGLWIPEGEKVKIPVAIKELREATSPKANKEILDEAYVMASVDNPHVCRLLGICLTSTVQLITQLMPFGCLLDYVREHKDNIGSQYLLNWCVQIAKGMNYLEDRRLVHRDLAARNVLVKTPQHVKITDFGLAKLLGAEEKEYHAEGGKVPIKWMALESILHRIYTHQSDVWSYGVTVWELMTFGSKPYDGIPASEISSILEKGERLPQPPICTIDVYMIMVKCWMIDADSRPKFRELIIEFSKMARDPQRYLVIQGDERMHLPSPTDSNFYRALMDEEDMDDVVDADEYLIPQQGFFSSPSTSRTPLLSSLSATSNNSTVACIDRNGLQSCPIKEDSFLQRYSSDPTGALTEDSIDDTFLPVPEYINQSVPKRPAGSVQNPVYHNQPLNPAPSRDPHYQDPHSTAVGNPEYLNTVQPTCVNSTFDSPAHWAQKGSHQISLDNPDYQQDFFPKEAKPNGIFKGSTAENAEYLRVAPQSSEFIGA
T1 sequence (Q15746 whole entry): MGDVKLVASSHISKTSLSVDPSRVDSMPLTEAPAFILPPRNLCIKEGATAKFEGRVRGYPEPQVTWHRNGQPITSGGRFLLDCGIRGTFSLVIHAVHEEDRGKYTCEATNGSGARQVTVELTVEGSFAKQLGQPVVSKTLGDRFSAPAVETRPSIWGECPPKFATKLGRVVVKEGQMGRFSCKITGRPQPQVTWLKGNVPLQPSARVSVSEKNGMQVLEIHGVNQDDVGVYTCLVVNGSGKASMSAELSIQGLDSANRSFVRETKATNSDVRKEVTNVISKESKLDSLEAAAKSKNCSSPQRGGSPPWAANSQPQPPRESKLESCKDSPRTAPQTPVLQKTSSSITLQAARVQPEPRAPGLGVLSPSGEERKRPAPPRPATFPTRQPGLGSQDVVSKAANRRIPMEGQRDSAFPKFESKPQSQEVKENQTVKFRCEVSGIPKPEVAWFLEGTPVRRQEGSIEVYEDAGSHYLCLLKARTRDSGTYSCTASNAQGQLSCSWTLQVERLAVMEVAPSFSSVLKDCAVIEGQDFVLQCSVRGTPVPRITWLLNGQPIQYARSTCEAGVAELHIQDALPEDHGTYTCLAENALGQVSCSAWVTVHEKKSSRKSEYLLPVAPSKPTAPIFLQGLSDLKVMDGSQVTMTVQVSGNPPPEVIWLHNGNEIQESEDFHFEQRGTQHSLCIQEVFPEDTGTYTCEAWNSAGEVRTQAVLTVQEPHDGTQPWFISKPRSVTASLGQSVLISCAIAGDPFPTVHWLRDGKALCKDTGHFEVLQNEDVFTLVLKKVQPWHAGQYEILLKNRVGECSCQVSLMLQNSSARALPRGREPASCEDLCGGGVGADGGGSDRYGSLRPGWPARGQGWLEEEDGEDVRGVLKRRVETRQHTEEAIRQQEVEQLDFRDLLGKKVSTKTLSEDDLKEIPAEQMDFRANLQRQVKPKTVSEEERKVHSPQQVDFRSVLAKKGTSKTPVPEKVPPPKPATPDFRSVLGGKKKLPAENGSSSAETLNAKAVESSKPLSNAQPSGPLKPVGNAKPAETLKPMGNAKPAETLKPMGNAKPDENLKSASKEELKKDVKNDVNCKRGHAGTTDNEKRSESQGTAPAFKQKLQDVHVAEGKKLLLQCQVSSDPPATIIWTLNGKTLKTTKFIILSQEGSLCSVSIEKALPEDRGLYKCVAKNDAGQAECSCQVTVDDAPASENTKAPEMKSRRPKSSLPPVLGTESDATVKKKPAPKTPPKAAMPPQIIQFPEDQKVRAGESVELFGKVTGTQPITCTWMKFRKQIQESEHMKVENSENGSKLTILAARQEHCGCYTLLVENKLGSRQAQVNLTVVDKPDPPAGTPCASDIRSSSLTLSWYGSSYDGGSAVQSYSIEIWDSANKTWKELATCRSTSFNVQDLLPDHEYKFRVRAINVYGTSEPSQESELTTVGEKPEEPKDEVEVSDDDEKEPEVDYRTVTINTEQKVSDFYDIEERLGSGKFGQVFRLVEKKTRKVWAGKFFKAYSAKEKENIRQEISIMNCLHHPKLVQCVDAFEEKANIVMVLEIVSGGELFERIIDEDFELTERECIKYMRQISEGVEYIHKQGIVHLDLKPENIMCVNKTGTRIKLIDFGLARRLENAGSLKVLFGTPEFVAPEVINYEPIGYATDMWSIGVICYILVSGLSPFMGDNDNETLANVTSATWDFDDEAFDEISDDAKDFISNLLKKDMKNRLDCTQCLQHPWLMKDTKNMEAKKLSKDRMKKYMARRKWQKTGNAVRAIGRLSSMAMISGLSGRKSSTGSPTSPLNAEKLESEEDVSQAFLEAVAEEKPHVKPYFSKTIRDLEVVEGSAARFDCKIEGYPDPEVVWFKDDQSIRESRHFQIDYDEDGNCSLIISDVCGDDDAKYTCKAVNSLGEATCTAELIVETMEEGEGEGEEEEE

Row | Compound | inhibition [2] | IC50 [3] | further results
1 | NCCCCCCNS(=O)(=O)c1cccc2c(Cl)cccc12 |  |  | Ki [1]: 110 µM
2 | O=S(=O)(c1cccc2c(I)cccc12)N1CCCNCC1 |  |  | Ki [1]: 0.3 µM
3 | COC[C@H]1OC(=O)c2coc3c2[C@@]1(C)C1=C(C3=O)[C@@H]2CCC(=O)[C@@]2(C)C[C@H]1OC(C)=O [WORTMANNIN] |  |  | IC50 [1]: 0.17 µM
4 | N#Cc1cnc(Nc2cccc(Br)c2)c2cc(NC(=O)c3cc4ccccc4[nH]3)ccc12 | inactive |  | inhibition [4]: inactive
5 | O=S(=O)(c1cccc2cnccc12)N1CCCNCC1 [FASUDIL] |  |  | IC50 [1]: 21.6 µM; Ki [1]: 36 µM

Continued, in another order:

Row | inhibition [2] | IC50 [3] | Compound | further results
6 | inactive | 45.2 µM | N#Cc1cnc(Nc2cccc(Br)c2)c2cc(NC(=O)c3ccoc3)ccc12 | 
7 | inactive | 6.9 µM | N#Cc1cnc(Nc2cccc(Br)c2)c2cc(NC(=O)CCN3CCOCC3)ccc12 | 
8 | inactive | 12.8 µM | CCOC(=O)Nc1ccc2c(C#N)cnc(Nc3cccc(Br)c3)c2c1 | 
9 | inactive | 20.8 µM | CCC(=O)Nc1ccc2c(C#N)cnc(Nc3cccc(Br)c3)c2c1 | 
10 | inactive | 55.6 µM | N#Cc1cnc(Nc2cccc(Br)c2)c2cc(NC(=O)c3ccco3)ccc12 | 
11 | inactive | 2.2 µM | N#Cc1cnc(Nc2cccc(Br)c2)c2cc(NC(=O)[C@@H]3CCC(=O)N3)ccc12 | 
